Screens as filed in PubChem BioAssay.
The sample as a whole holds a higher share of hits than the screen did.
H69AR growth 86K: growth inhibitors of human H69AR lung tumor cells | H69AR lung tumor viability, ATP luminescence, 72 h; active compounds read low | viability, % at 10 µM | 85,000 tested, 6% active | AID 598;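 active means viability at or below 40%; inactive means viability above 40%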;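 further: multidrug resistant small cell line overexpressing MRP-1 efflux transporter; 100% = mean luminescence of untreated control wells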
Lung fibro prol: blocks proliferation of human lung fibroblasts. 85,000 tested, 1.1% active. viability, % at 10 µM. LL 47 human lung fibroblast viability, ATP luminescence; active compounds read low;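 active means viability at or below 50% in the single dose screen; inactive means viability above 50%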;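 further: compound exposure lasted 72 h before the ATP readout; 100% = median luminescence of untreated cell-only wells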
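Assay system: human lung fibroblast line LL 47, low passage. Input: 1,150 fibroblasts seeded per well. Times: overnight cell rest, 72 h compound treatment at 37 °C. Evaluation: % viability of median cell-only signal. Technique: luminescent ATP detection, CellTiter-Glo. Control set: cell-only wells, no compound.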
HUVEC prolif 384: inhibitors of human endothelial cell proliferation | viability, % at 10 µM (by protocol) | 86,000 tested, 1.1% active | HUVEC proliferation, CellTiter-Glo luminescence, 72 h; active compounds read low;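 active means viability at or below 30%; inactive means viability above 30%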;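 further: 100% = median luminescence of DMSO-only cell control wells on each plate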
bCat KO growth: beta-catenin-lacking colon tumor cell growth suppression; viability, % at 10 µM; AID 818; HCT116 beta-catenin knockout viability, CellTiter-Glo, 60 h; active compounds read low; 140,000 tested, 1.5% active;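 active means viability at or under a set limit, the compound median less 4 SD, cut at about 6% in these data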;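 further: 0% = Hyamine 1622 control at 20 µM and 100% = untreated cell control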
HCT116 PTEN-null: PTEN-deleted cell growth suppression. viability, % at 10 µM. 140,000 tested, 1.2% active. HCT116 PTEN-null viability, CellTiter-Glo, 60 h; active compounds read low;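 active means viability at or below a set limit, 4 SD under the median of all tested compounds, cut at about 3.7% in these data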;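 further: PTEN knockout HCT116 line with beta catenin targeted HCT116 as companion control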
Numbers without * were called inactive; · = not tested or not shown; ! = a repeat was not active.

SMILES	H69AR growth 86K	Lung fibro prol	HUVEC prolif 384	bCat KO growth	HCT116 PTEN-null
CCOC(=O)c1cc2sc(C)cc2n1CC(=O)N1CCOCC1	102	102	108	94	92
CCCN(CCC)CCCNC(=S)Nc1ccc2nc3n(c(=O)c2c1)CCCCC3	·	·	·	80	91
CC1=CC(C)(C)N2C(=O)C3(C(C#N)=C(N)OC4=C3C(=O)CCC4)c3c(C)c(C)cc1c32 (stereo unspecified)	·	·	·	87	85
S=c1nc(-c2ccccc2Cl)n(Cc2cccnc2)c2c1CCCC2	·	·	·	95	103
Cc1ccc(Nc2cc(C)nc(NCc3ccccc3)n2)cc1	·	·	·	1.0*	1.0*
COc1nc2ccc(C)cc2cc1-c1noc(-c2ccccc2)n1	·	·	·	82	90
Brc1ccc2c(c1)C(C1=NCCN1)c1ccccc1CS2 (stereo unspecified)	·	·	·	18	21
COc1cc(CNC2CCCC2)cc(OC)c1OC	90	105	87	107	102
Cc1ccc(C(=O)CSC2=C(C#N)C(c3ccco3)C3=C(CCCC3=O)N2)cc1 (stereo unspecified)	19*	60	50	19	18
CCCOc1ccc2ccccc2c1/C=N/n1c(C)nnc1-n1nc(C)cc1C	24*	55	54	23	22
Cn1c(SCC(=O)N/N=C/c2ccc([N+](=O)[O-])s2)nnc1-c1ccc(Cl)cc1	·	·	·	1.9*	1.6*
CCCC(=O)N=C1SC2CS(=O)(=O)CC2N1c1ccc(-c2nc3ccc(C)cc3s2)cc1 (stereo unspecified)	·	·	·	75	69
N#CC1=C(N)Oc2n[nH]c(-c3cccs3)c2C1C1CCCCC1 (stereo unspecified)	38*	100	72	92	89
COc1ccccc1N1CCN(CC(=O)Nc2cc(C)nn2-c2nc(C)cc(C)n2)CC1	19*	37*	38	·	·
CC1=C(C(=O)Nc2ccccc2)C(c2cccc([N+](=O)[O-])c2)Nc2nc3ccccc3n21 (stereo unspecified)	35*	96	91	70	70
COc1ccc(OC)c(-c2cc(C3CCN(c4cc(Cl)nc(N)n4)CC3)[nH]n2)c1	·	·	·	1.7*	2.5*
CCCCN(CCCC)C(=S)NC(=O)c1ccccc1Cl	·	·	·	51	63
Cc1ccc(-c2nn3c(C)nnc3s2)cc1NCc1c(F)cccc1Cl	28*	57	53	27	24
COc1ccc(/C=C/C(=O)NCCCc2ccccc2)cc1	·	·	·	98	95
COc1ccc(-c2n[nH]c(C)c2-c2cc(OC)ccc2O)cc1	99	99	95	113	99
CC(=O)Nc1ccc(S(=O)(=O)N2CCN(c3cc(C)nc4ccccc34)CC2)cc1	90	99	93	88	84
Cc1cccc(C(=O)O/N=C(\N)Cc2ccc([N+](=O)[O-])cc2)c1	3.6*	91	59	71	77
N#Cc1c(NC(=O)COC(=O)c2ccc(S(=O)(=O)N3CCCC3)cc2)sc2c1CCCCC2	·	·	·	83	80
Cc1ccc(NS(=O)(=O)c2cc(-c3n[nH]c(=O)c4ccccc34)ccc2C)cc1	·	·	·	21	17
O=C(N/N=C/c1ccc(O)cc1)/C(=C/c1ccccc1)CCO	·	·	·	88	95
SMILES	H69AR growth 86K	Lung fibro prol	HUVEC prolif 384	bCat KO growth	HCT116 PTEN-null
O=C(N1CCN(c2ccccc2F)CC1)C1(c2cccs2)CCOCC1	·	·	·	81	91
Cc1ccc(C2NC(=O)c3ccccc3N2)s1 (stereo unspecified)	32*	60	56	16	21
CN1/C(=C\C(=O)c2cccs2)Sc2ccccc21	40*	81	71	66	64
COc1ccccc1OCc1nc2c3c(-c4ccccc4)c(-c4ccccc4)oc3ncn2n1	25*	85	94	·	·
COc1ccccc1N1CCN(c2cc(=O)n(Cc3ccc(F)cc3)c(=O)[nH]2)CC1	30*	61	59	36	34
Cc1cc(C(=O)c2ccc(Cl)cc2)c(NC(=O)CCl)s1	·	·	·	4.2*	1.8*
COc1ccc(-n2ncc3c(NCc4ccc5c(c4)OCO5)ncnc32)cc1	6.2*	68	66	88	86
CN(C)c1ccc(C2SCCN2C(=O)c2ccc([N+](=O)[O-])cc2)cc1 (stereo unspecified)	·	·	·	80	87
O=c1c2ccccc2nc(/C=C/c2ccc(O)cc2)n1CCc1ccccc1	·	·	·	56	35
